In series [1] the test system is Human immunodeficiency virus 2. Put plainly: Antiviral activity against HIV2 ROD infected in human CEM/TK- cells assessed as inhibition of virus-induced cytopathicity after 4 to 5 days. The series is classed as functional, organism-based. The note with it: Human immunodeficiency virus 2, ISOLATE ROD. For orientation: Cytopathic effects are the visible damage that an infection or toxin causes in cultured cells.

Series [2] has as its system Human immunodeficiency virus 2. The series can be described thus: Antiviral activity against HIV2 ROD infected in human CEM/0 cells assessed as inhibition of virus-induced cytopathicity after 4 to 5 days. It counts as functional, organism-based. Conditions: Human immunodeficiency virus 2, ISOLATE ROD, CCRF-CEM.
Series [3] is described as follows: Cytotoxicity against human CEM/0 cells. The series is classed as cell-based, CCRF-CEM. Put shortly:
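Proliferation of CEM cells measured by Coulter particle counting across a range of compound concentrations. CC50 is the concentration inhibiting cell proliferation by 50%.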

Series [4] concerns Human immunodeficiency virus 1. Put plainly: Antiviral activity against HIV1 3B infected in human CEM/0 cells assessed as inhibition of virus-induced cytopathicity after 4 to 5 days. It counts as functional, organism-based. Conditions: Human immunodeficiency virus 1, 3B, CCRF-CEM.
Series [5] deals with Moloney murine sarcoma virus. The series can be described thus: Antiviral activity against murine sarcoma virus infected in murine C3H/3T3 cells assessed as inhibition of virus-induced cell transformation.

The values that follow come from ChEMBL document CHEMBL1275367, “Diastereoselective synthesis of aryloxy phosphoramidate prodrugs of 3'-deoxy-2',3'-didehydrothymidine monophosphate” (J Med Chem, 2010).

The EC50 is the concentration that produces a half-maximal response. As usually defined, the CC50 is the concentration at which the toxic effect on the cells reaches its halfway point. Higher therefore signals lower toxicity to the cells.

Take `COC(=O)[C@H](C)N[P@](=O)(OC[C@@H]1C=C[C@H](n2cc(C)c(=O)[nH]c2=O)O1)Oc1ccc(C)cc1`: the concentration giving a half-maximal response (EC50) in series [1] worked out at 32 nM; in series [2], 140 nM; in series [4], 120 nM; in series [5], 1800 nM. The cytotoxic concentration (CC50) in series [3] amounted to 79000 nM.

With `COC(=O)[C@H](C)N[P@@](=O)(OC[C@@H]1C=C[C@H](n2cc(C)c(=O)[nH]c2=O)O1)Oc1ccc(C)cc1`, the EC50 in series [1] was 2100 nM; in series [2], 460 nM; in series [4], 820 nM; in series [5], 1800 nM. The compound also showed a CC50 in series [3] of more than 250000 nM.

On to `COC(=O)[C@H](C)N[P@](=O)(OC[C@@H]1C=C[C@H](n2cc(C)c(=O)[nH]c2=O)O1)Oc1ccc(OC)cc1`, for which the EC50 in series [1] is 48 nM; in series [2], 140 nM; in series [4], 150 nM; in series [5] it was 2000 nM. In series [3], this compound gave a cytotoxic concentration (CC50) of 77000 nM.

As to `COC(=O)[C@H](C)N[P@@](=O)(OC[C@@H]1C=C[C@H](n2cc(C)c(=O)[nH]c2=O)O1)Oc1ccc(OC)cc1`, the EC50 amounted to 1900 nM in series [1], 860 nM in series [2], 1100 nM in series [4] and 5300 nM in series [5]. This compound also displayed a CC50 in series [3] of 235000 nM.

`COC(=O)[C@H](C)N[P@](=O)(OC[C@@H]1C=C[C@H](n2cc(C)c(=O)[nH]c2=O)O1)Oc1ccccc1C`: the EC50 in series [1] turned out to be 1900 nM; in series [2], 1100 nM; in series [4], 1300 nM; in series [5] it was 9800 nM. For the same compound, the 50% cytotoxic concentration (CC50) in series [3] is more than 250000 nM.

On to `COC(=O)[C@H](C)N[P@@](=O)(OC[C@@H]1C=C[C@H](n2cc(C)c(=O)[nH]c2=O)O1)Oc1ccccc1C`, for which the concentration for a half-maximal effect (EC50) turned out to be 2900 nM in series [1], 1300 nM in series [2], 1300 nM in series [4] and 4000 nM in series [5]. The compound also registered a cytotoxic concentration (CC50) in series [3] of more than 250000 nM.

For `COC(=O)[C@H](C)N[P@](=O)(OC[C@@H]1C=C[C@H](n2cc(C)c(=O)[nH]c2=O)O1)Oc1cccc2ccccc12`, the 50% effective concentration (EC50) in series [1] came out at 130 nM; in series [2], 160 nM; in series [4], 150 nM; in series [5], 530 nM. Moreover, half-maximal cytotoxicity in series [3] (CC50) was put at 70000 nM.

For the compound `COC(=O)[C@H](C)N[P@@](=O)(OC[C@@H]1C=C[C@H](n2cc(C)c(=O)[nH]c2=O)O1)Oc1cccc2ccccc12`, the EC50 in series [1] worked out at 250 nM; in series [2], 450 nM; in series [4], 120 nM; in series [5], 720 nM. Moreover, the cytotoxic concentration (CC50) in series [3] stood at 107000 nM.

For the compound `Cc1cn([C@H]2C=C[C@@H](CO)O2)c(=O)[nH]c1=O` [STAVUDINE], the EC50 is 132000 nM in series [1], 750 nM in series [2], 840 nM in series [4] and 2500 nM in series [5]. Besides, in series [3], the CC50 is more than 250000 nM.
